From ChEMBL document CHEMBL1142420, “Synthesis and DNA-cleaving activity of lactenediynes conjugated with DNA-complexing moieties” (2008)
The source made the active and inactive calls. The calls are words filed in the database; no cut-off is given here.

System: Escherichia coli
Assay: Induction of plasmid pBR322 DNA cleavage assessed as concentration required to cleave 50% of DNA after 24 hrs by gel electrophoresis
In short: (§1)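 Supercoiled pBR322 (90% form I) diluted to 50 µg/mL (75 µM/bp) in pH 7.5 Tris 40 mM/EDTA 4 mM. Incubated 24 h at 37 °C, then run on agarose gel with ethidium bromide and viewed at 302 nm. Form I versus II+III quantified by densitometry after subtracting form II present in the control.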

SMILES | CS50
CC(C)(C)OC(=O)N1C(=O)[C@@H]2CC#C/C=C\C#C[C@@H](OC(=O)CCc3cccc4ccccc34)[C@H]21 | 80 µM
CC(=O)Nc1cc(C(=O)Nc2cc(C(=O)N(C)CCCCCNC(=O)N3C(=O)[C@@H]4CC#C/C=C\C#C[C@@H](OC(C)=O)[C@H]43)n(C)c2)n(C)c1 | 35 µM
CC(=O)O[C@@H]1C#C/C=C\C#CC[C@H]2C(=O)N(C(=O)NCCCCCN(C)C(=O)Cc3cccc4ccccc34)[C@H]12 | 25 µM
CC[C@@]1(O)C(=O)OCc2c1cc1n(c2=O)Cc2c-1nc1ccccc1c2/C=N/OCCNC(=O)CCNC(=O)N1C(=O)[C@@H]2CC#C/C=C\C#C[C@@H](OC(C)=O)[C@H]21 | 10 µM
CC(=O)O[C@@H]1C#C/C=C\C#CC[C@H]2C(=O)N(C(=O)NCc3ccc4ccccc4c3)[C@H]12 | 70 µM
CC(=O)O[C@H]1C#C/C=C\C#CC[C@H]2C(=O)N(C(=O)OC(C)(C)C)[C@H]12 | 30 µM
CC(C)(C)OC(=O)N1C(=O)[C@@H]2CC#C/C=C\C#C[C@@H](OC(=O)CCc3ccc4ccccc4c3)[C@H]21 | 150 µM

Now from value to molecule:

CS50 | SMILES
150 µM | CC(=O)O[C@@H]1C#C/C=C\C#CC[C@H]2C(=O)N(C(=O)NCCc3ccc4ccccc4c3)[C@H]12
40 µM | CC(=O)O[C@@H]1C#C/C=C\C#CC[C@H]2C(=O)N(C(=O)NCCc3cccc4ccccc34)[C@H]12
15 µM | CCCCNC(=O)c1cc(NC(=O)c2cc(NC(=O)CCNC(=O)N3C(=O)[C@@H]4CC#C/C=C\C#C[C@@H](OC(C)=O)[C@H]43)n(C)c2)n(C)c1
25 µM | CC(=O)O[C@@H]1C#C/C=C\C#CC[C@H]2C(=O)N(C(=O)NCc3cccc4ccccc34)[C@H]12
70 µM | CC(=O)O[C@@H]1C#C/C=C\C#CC[C@H]2C(=O)N(C(=O)NCc3ccccc3)[C@H]12
25 µM | CC(=O)O[C@@H]1C#C/C=C\C#CC[C@H]2C(=O)N(C(=O)Nc3cccc4ccccc34)[C@H]12
200 µM | CC(=O)O[C@@H]1C#C/C=C\C#CC[C@H]2C(=O)N(C(=O)Nc3ccc4ccccc4c3)[C@H]12
25 µM | CC(=O)O[C@H]1C#C/C=C\C#CC[C@H]2C(=O)N(C(=O)NCc3cccc4ccccc34)[C@H]12
80 µM | CC(C)(C)OC(=O)N1C(=O)[C@@H]2CC#C/C=C\C#C[C@@H](OC(=O)Cc3cccc4ccccc34)[C@H]21
25 µM | CC(=O)O[C@@H]1C#C/C=C\C#CC[C@H]2C(=O)N(C(=O)NCCC(=O)NCc3ccccc3)[C@H]12

System: Escherichia coli
Assay: Induction of plasmid pBR322 DNA cleavage at 1 mM after 24 hrs by gel electrophoresis
In short: as §1

Activity | SMILES
inactive | CON1C(=O)[C@@H]2CC#C/C=C\C#CC(C)[C@H]21 (stereo partly drawn)
